Tests used:
Type in all cases: ADME, organism-based
Design in all cases: dose 5 mg/kg, dosed compound name [14C]-apixaban, route oral
Settings in all cases: in vivo
[1] = tested on: Pancreas; experiment: Biodistribution in pregnant Sprague-Dawley rat pancreas at 5 mg/kg, po administered as single dose measured after 24 hrs
Method in brief: (§1)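 Pregnant SD rats (270-319 g) were fasted overnight and given one oral gavage of 5 mg/kg (100 μCi/kg) in 0.5% Tween 80 in Labrafil. One rat was euthanized per time point (0.5, 1, 4, 8, 24, 48 h) and the carcass frozen. 40 µm sagittal sections were phosphor-imaged against [14C]glucose standards and results reported as µg eq/g; LLOQ 0.037 µg eq/g.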

[2] = tested on: Brain; experiment: Biodistribution in female Sprague-Dawley rat brain at 5 mg/kg, po administered as single dose measured after 24 hrs
Method in brief: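 [14C]Apixaban (1.0 mg/mL, 20 μCi/mL in 0.5% Tween 80 in Labrafil) given as a single oral gavage of 5 mg/kg (100 μCi/kg) to fasted female SD rats, one rat per time point. Carcasses were frozen in hexane/dry ice and cut into 40 µm sagittal sections for QWBA against [14C]glucose standards. Brain radioactivity is reported as µg eq/g, with LLOQ 0.037 µg eq/g.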

[3] = tested on: Rattus norvegicus; experiment: Biodistribution in pregnant Sprague-Dawley rat placenta at 5 mg/kg, po administered as single dose measured after 4 hrs
[4] = AUC (0 to t) in lactating Sprague-Dawley rat milk at 5 mg/kg, po administered as single dose
Method in brief: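 Fasted lactating SD rats received 5 mg/kg [14C]apixaban orally (formulation 5.0 mg/mL, 20 μCi/mL). Oxytocin was injected subcutaneously 15 min before collection, and 1 mL milk was taken under anesthesia by milking machine. Sampling was predose and at 0.5–24 h, 3 rats per time point. Plasma was obtained at 1300g for 10 min. Duplicate 50–100 µL aliquots were counted by LSC for 10 min. AUC was calculated in WinNonlin.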

[5] = tested on: Blood; experiment: Biodistribution in female Sprague-Dawley rat blood at 5 mg/kg, po administered as single dose measured after 0.5 hrs
Method in brief: (§2)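 [¹⁴C]Apixaban given by oral gavage at 5 mg/kg (100 μCi/kg) in 0.5% Tween 80 in Labrafil (1.0 mg/mL dosing solution) to rats fasted overnight through 4 h post-dose. One rat per time point; carcass frozen in hexane/dry ice. Quantitative whole-body autoradiography used 40 µm sagittal sections and a phosphor imaging plate calibrated with [¹⁴C]glucose standards (0.001–6.5 μCi/g). Read-out in µg eq apixaban/g; LLOQ 0.037 μg eq/g.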

[6] = tested on: Spleen; experiment: Biodistribution in male Sprague-Dawley rat spleen at 5 mg/kg, po administered as single dose measured after 4 hrs
Method in brief: (§3)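 [14C]apixaban (1.0 mg/mL, 20 μCi/mL) in 0.5% Tween 80 in Labrafil, given by oral gavage at 100 μCi/kg to male rats (225-252 g) fasted overnight through 4 h post-dose. One rat per time point. Carcasses frozen in hexane/dry ice and cut into 40 µm sagittal sections. QWBA read on phosphor plates against [14C]glucose standards, reported as µg eq/g. LLOQ 0.037 µg eq/g.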

[7] = tested on: Brain; experiment: Biodistribution in male Sprague-Dawley rat brain at 5 mg/kg, po administered as single dose measured after 24 hrs
[8] = tested on: Rattus norvegicus; experiment: Biodistribution in female Sprague-Dawley rat salivary gland at 5 mg/kg, po administered as single dose measured after 24 hrs
Method in brief: (§4)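 Quantitative whole-body autoradiography was run after a single 5 mg/kg (100 μCi/kg) oral gavage to fasted female or pregnant SD rats, one rat per time point. Carcasses were frozen in hexane/dry ice, and 40 µm sagittal sections were dried at −20°C for at least 48 h. Sections were exposed to a phosphor plate alongside [14C]glucose standards (0.001–6.5 µCi/g). Results are µg eq/g, with LLOQ 0.037 µg eq/g.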

[9] = tested on: Rattus norvegicus; experiment: Biodistribution in female Sprague-Dawley rat pituitary gland at 5 mg/kg, po administered as single dose measured after 72 hrs; method in brief: as §4
[10] = tested on: Rattus norvegicus; experiment: Biodistribution in pregnant Sprague-Dawley rat pituitary gland at 5 mg/kg, po administered as single dose measured after 0.5 hrs
[11] = tested on: Rattus norvegicus; experiment: Biodistribution in pregnant Sprague-Dawley rat pituitary gland at 5 mg/kg, po administered as single dose measured after 4 hrs
[12] = tested on: Brain; experiment: Biodistribution in male Sprague-Dawley rat brain at 5 mg/kg, po administered as single dose measured after 72 hrs
[13] = tested on: Pancreas; experiment: Biodistribution in male Sprague-Dawley rat pancreas at 5 mg/kg, po administered as single dose measured after 72 hrs
Method in brief: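 Fasted male SD rats (225-252 g) each received one oral gavage dose of [14C]apixaban, 5 mg/kg (100 μCi/kg), in 0.5% Tween 80/Labrafil vehicle. One rat was killed per time point, from 0.5 to 168 h. Frozen carcasses were cut into 40 µm sagittal whole-body sections and read by QWBA phosphor imaging against [14C]glucose calibrants. Results are in µg apixaban eq/g; BLQ <0.037 µg eq/g.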

[14] = tested on: Blood; experiment: Cmax in pregnant Sprague-Dawley rat blood at 5 mg/kg, po administered as single dose
Method in brief: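 Fasted male, female or pregnant SD rats received a single oral gavage of 5 mg/kg (100 μCi/kg) in 0.5% Tween 80/Labrafil. One rat was killed per time point, up to 168 h (48 h for pregnant). Blood was collected into K3EDTA. Blood radioactivity came from autoradiogram or LSC data, and Cmax was taken from the concentration-time profile.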

[15] = tested on: Rattus norvegicus; experiment: Biodistribution in fetal kidney of pregnant Sprague-Dawley rat at 5 mg/kg, po administered as single dose measured after 4 hrs
Method in brief: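 Pregnant rats, 270-319 g and fasted overnight, received [14C]apixaban by oral gavage at 100 μCi/kg in 0.5% Tween 80/Labrafil. One dam per time point was euthanized and frozen in hexane/dry ice. Fetal tissue radioactivity was measured by QWBA on 40 µm sagittal sections calibrated with [14C]glucose standards. Values are in µg eq/g, with LLOQ 0.037 μg eq/g.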

[16] = tested on: Thymus; experiment: Biodistribution in female Sprague-Dawley rat thymus at 5 mg/kg, po administered as single dose measured after 8 hrs; method in brief: as §4
[17] = tested on: Rattus norvegicus; experiment: Biodistribution in fetal kidney of pregnant Sprague-Dawley rat at 5 mg/kg, po administered as single dose measured after 24 hrs; method in brief: as §4
[18] = tested on: Spleen; experiment: Biodistribution in male Sprague-Dawley rat spleen at 5 mg/kg, po administered as single dose measured after 1 hr; method in brief: as §3
[19] = tested on: Harderian gland; experiment: Biodistribution in female Sprague-Dawley rat harderian gland at 5 mg/kg, po administered as single dose measured after 0.5 hrs; method in brief: as §2
[20] = tested on: Rattus norvegicus; experiment: Biodistribution in pregnant Sprague-Dawley rat kidney cortex at 5 mg/kg, po administered as single dose measured after 4 hrs
[21] = tested on: Heart; experiment: Biodistribution in male Sprague-Dawley rat heart at 5 mg/kg, po administered as single dose measured after 0.5 hrs; method in brief: as §2
[22] = tested on: Muscle tissue; experiment: Biodistribution in pregnant Sprague-Dawley rat muscle at 5 mg/kg, po administered as single dose measured after 24 hrs; method in brief: as §1
[23] = tested on: Adrenal gland; experiment: Biodistribution in pregnant Sprague-Dawley rat adrenal gland at 5 mg/kg, po administered as single dose measured after 1 hr
[24] = Drug level in lactating Sprague-Dawley rat milk at 5 mg/kg, po administered as single dose after 12 hrs

Radiolabel recovery [1]: Not detected assumed BLQ
Radiolabel recovery [2]: < 0.037 ugequiv/g
Radiolabel recovery [3]: 1.06 ugequiv/g
AUCt [4]: 103000 ngequiv.hr/g
Radiolabel recovery [5]: 0.4 ugequiv/g
Radiolabel recovery [6]: 0.28 ugequiv/g
Radiolabel recovery [7]: < 0.037 ugequiv/g
Radiolabel recovery [8]: Not detected assumed BLQ
Radiolabel recovery [9]: Not detected assumed BLQ
Radiolabel recovery [10]: 0.72 ugequiv/g
Radiolabel recovery [11]: 0.75 ugequiv/g
Radiolabel recovery [12]: < 0.037 ugequiv/g
Radiolabel recovery [13]: Not detected assumed BLQ
Cmax [14]: 1440 ngequiv/g
Radiolabel recovery [15]: 0.46 ugequiv/g
Radiolabel recovery [16]: 0.09 ugequiv/g
Radiolabel recovery [18]: 0.32 ugequiv/g
Radiolabel recovery [19]: 0.4 ugequiv/g
Radiolabel recovery [20]: 1.93 ugequiv/g
Radiolabel recovery [21]: 0.33 ugequiv/g
Radiolabel recovery [22]: Not detected assumed BLQ
Radiolabel recovery [23]: 1.9 ugequiv/g
Radiolabel recovery [24]: 3.61 µg/mL
Compound: COc1ccc(-n2nc(C(N)=O)c3c2C(=O)N(c2ccc(N4CCCC[14C]4=O)cc2)CC3)cc1
Radiolabel recovery [17]: Not sampled as not visualised in autoradiograph
